Results on 14 compounds are retold here after ChEMBL document CHEMBL1135330, “Synthesis and evaluation of 4-hydroxyphenylacetic acid amides and 4-hydroxycinnamamides as antioxidants” (Bioorg Med Chem Lett, 2002).

For experiment [1], the species on record is Rattus norvegicus. Put plainly: Compound was evaluated for its inhibitory concentration against [Fe2+]/AA- induced oxidative neuronal damage in primary cultured rat cortical cells. Type of experiment: functional, cell-based. A digest of the protocol:
(§1)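 Primary rat cortical cultures at 12–14 days in vitro were HBSS-washed and exposed for 2 h to Fe2+ (100 μM)/ascorbic acid (25 μM), with compound at various concentrations present during the insult. Cultures were then washed and held in MEM plus 21 mM glucose at 37 °C, 5% CO2.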

The species named for experiment [2] is Rattus norvegicus. Put plainly: Compound was tested for its DPPH radical scavenging activity in rat brain homogenates. Type of experiment: functional. (Loss of DPPH colour is used to gauge radical scavenging.)
The species named for experiment [3] is Rattus norvegicus. Put plainly: Compound was evaluated for its inhibitory concentration against X/XO- induced oxidative neuronal damage in primary cultured rat cortical cells. Type of experiment: functional, cell-based. A digest of the protocol: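 Primary rat cortical cultures at 12–14 days in vitro were washed with HBSS and exposed for 10 min to xanthine (0.5 mM)/xanthine oxidase (10 mU/mL), with compound at various concentrations present during the insult. They were then washed and kept in MEM plus 21 mM glucose at 37 °C, 5% CO2.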

For experiment [4], the species on record is Rattus norvegicus. Put plainly: Neuroprotective action was estimated in terms of its inhibitory concentration against superoxide and hydroxyl radicals measured by the leakage of cytoplasmic enzyme lactate dehydrogenase (LDH). The experiment is classed as functional.
Experiment [5] is filed under the species Rattus norvegicus. Put plainly: Compound was tested for its inhibitory concentration against formation of lipid peroxides in rat brain homogenates by thiobarbituric acid reactive substances (TBARS) assay according to the method of Stocks. Type of experiment: functional. A digest of the protocol: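 Lipid peroxidation was run on rat brain homogenate (pH 7.4) supernatant after 1000 × g for 10 min. It was started with 0.02 mM FeCl2 and 0.25 mM ascorbic acid for 30 min at 37 °C and stopped with perchloric acid. After re-centrifugation, the supernatant was reacted with 0.5% TBA at 80 °C for 1 h, cooled, and read at 532 nm.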

Experiment [6] is filed under the species Rattus norvegicus. Put plainly: Compound was evaluated for its inhibitory concentration against hydrogen peroxide- induced oxidative neuronal damage in primary cultured rat cortical cells. Type of experiment: functional, cell-based. A digest of the protocol: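 Cortical cultures from rat, 12–14 days in vitro, were HBSS-washed and exposed to H2O2 for 5 min, with compound at various concentrations present during the exposure. Cultures were then washed and kept in MEM plus 21 mM glucose at 37 °C, 95% air/5% CO2.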

For experiment [7], the species on record is Rattus norvegicus. Put plainly: Neuroprotective action was estimated in terms of its inhibitory concentration against superoxide and hydroxyl radicals measured by the leakage of cytoplasmic enzyme lactate dehydrogenase (LDH); found highly potent. Type of experiment: functional.
The species named for experiment [8] is Rattus norvegicus. Put plainly: Neuroprotective action was estimated in terms of its inhibitory concentration against [Fe2+]/AA- induced toxicity. The experiment is classed as functional. A digest of the protocol:
as §1

As usually defined, the IC50 is the midpoint of a concentration-inhibition curve.

Consider `Cc1ccc(CCCNC(=O)Cc2ccc(O)c(O)c2)cc1C`, for which the IC50 in experiment [1] was 2.4 µM; in experiment [2], 31 µM; in experiment [3], 3.3 µM; in experiment [4], 2.4 µM; in experiment [5], 2.6 µM; in experiment [6], 6.03 µM. In addition, the IC50 in experiment [7] is 2.4 µM.

In the case of `COc1cc(/C=C/C(=O)NCCCc2ccc(C)c(C)c2)cc(OC)c1O`, the half-inhibitory concentration (IC50) in experiment [2] is 89.1 µM; in experiment [5], 3.41 µM; in experiment [8], 5.4 µM.

Take `CCOc1cc(CC(=O)NCCCc2ccc(C)c(C)c2)ccc1O`: the concentration for half-maximal inhibition (IC50) is 182 µM in experiment [2] and 24 µM in experiment [5].

Regarding `Cc1ccc(CCCNC(=O)/C=C/c2ccc(O)c(O)c2)cc1C`, the concentration for half-maximal inhibition (IC50) is 23.7 µM in experiment [1]; 34.3 µM in experiment [2]; 2.54 µM in experiment [3]; 1.11 µM in experiment [5]; 5.91 µM in experiment [6].

Regarding `COc1cc(CC(=O)NCCCc2ccc(C)c(C)c2)cc(OC)c1O`, the IC50 came out at 50.1 µM in experiment [2] and 11.8 µM in experiment [5].

As for `Cc1ccc(CCCNC(=O)Cc2ccc(O)c(Oc3ccccc3)c2)cc1C`, the IC50 in experiment [2] was more than 300 µM; in experiment [5], 32 µM.

For `Cc1ccc(CCCNC(=O)Cc2cc(O)c(O)c(O)c2)cc1C`, the IC50 came to 26.8 µM in experiment [1]; 21.3 µM in experiment [2]; 34.8 µM in experiment [3]; 1.81 µM in experiment [5]; 35 µM in experiment [6].

As for `Cc1ccc(CCCNC(=O)Cc2ccc(O)c(OC(C)C)c2)cc1C`, the IC50 in experiment [2] is more than 300 µM; in experiment [5] it was 19.4 µM; in experiment [8] it was 34.2 µM.

In experiment [5], `Cc1cc(C(C)(C)C)c(O)c(C(C)(C)C)c1` [BUTYLATED HYDROXYTOLUENE] displayed an IC50 of 4.03 µM.

On to `COc1cc(CC(=O)NCCCc2ccc(C)c(C)c2)ccc1O`, for which the figures for the concentration for half-maximal inhibition (IC50) in experiment [2] and in experiment [5] were 179 µM and 25.9 µM, respectively.

Take `Cc1c(C)c2c(c(C)c1O)CC[C@@](C)(CCC[C@H](C)CCC[C@H](C)CCCC(C)C)O2` [ALPHA-TOCOPHEROL]: the half-inhibitory concentration (IC50) in experiment [5] was 4.68 µM.

For the compound `CCCCOc1cc(CC(=O)NCCCc2ccc(C)c(C)c2)ccc1O`, the IC50 is 162 µM in experiment [2], 9.28 µM in experiment [5] and 4.2 µM in experiment [8].

In the case of `COc1cc(/C=C/C(=O)NCCCc2ccc(C)c(C)c2)ccc1O`, the IC50 in experiment [2] was 82.2 µM; in experiment [5] it was 9.94 µM.

Turning to `Cc1c(C)c2c(c(C)c1O)CCC(C)(C(=O)O)O2` (stereo unspecified) [TROLOX], the IC50 in experiment [1] came out at 431 µM; in experiment [3], 202 µM; in experiment [6], 330 µM.
